Results from different studies.
Protocols differ between the studies behind these lines. pIC50: −log10 of the molar value.
Cell line: MDA-MB-231

Structure (SMILES) | read-out | mode | method | time | pIC50
O=C1CCC2(Oc3cccc4cccc(c34)O2)c2c(O)ccc(O)c21 | cell growth or viability |  | resazurin | 72 h | < 4.60
COc1ccc(Br)cc1/C=C/C(=O)c1ccc(NC(C)=O)cc1 | cell growth or viability |  | MTT | 48 h | 5.52
CN(C)c1ccc(-c2nc3ccccc3[nH]2)cc1 | cell growth or viability |  | MTT | 48 h | 4.54
CC(C)CCC[C@@H](C)[C@H]1CC[C@H]2[C@@H]3CC=C4C[C@@H](O)CC[C@]4(C)[C@H]3CC[C@]12C | cell growth or viability |  | resazurin | 72 h | < 4.52
COc1ccc(/C=C/C(=O)c2cc(Br)ccc(=O)c2O)cc1 | cell growth or viability |  | MTT | 48 h | 5.26
COc1ccc(-c2ccc3ncnc(Nc4cccc(C(F)(F)F)c4)c3c2)cc1 | cell growth or viability |  | MTT | 24 h | 5.19
Cc1ccc2nc(-c3ccc(Cl)cc3)n(Cc3ccccc3)c2c1 | cell growth or viability |  | MTT |  | 5.62
C[C@@H]1C[C@H](c2cccc(F)c2)c2c(cc3ccccn23)C(=O)O1 (racemic) | cell growth or viability |  | resazurin | 72 h | 4.10
Cc1cc(NS(=O)(=O)c2ccc(NC(=O)COc3ccc(C(C)(C)c4ccccc4)cc3)cc2)nc(C)n1 | cell growth or viability |  | MTT | 72 h | 4.41
O=C(CCl)Nc1ccc2c(Nc3cccc(C(F)(F)F)c3)ncnc2c1 | cell growth or viability |  | MTT | 24 h | 5.16
O=C(CSc1nc2ccc(N=Cc3ccc(Sc4nnnn4-c4ccccc4)o3)cc2s1)N1CCOCC1 | cell growth or viability |  | MTT | 48 h | 4.68
FC(F)(F)c1cccc(Nc2ncnc3ccc(-c4ccc(Cl)cc4)cc23)c1 | cell growth or viability |  | MTT | 24 h | 4.94
Oc1ccccc1-c1nc2ccccc2[nH]1 | cell growth or viability |  | MTT | 48 h | 4.44
Cc1nc(Nc2ncc(C(=O)Nc3c(C)cccc3Cl)s2)cc(N2CCN(CCO)CC2)n1 | cell growth or viability |  | MTT | 48 h | 4.71
C=CCn1c(-c2ccc([N+](=O)[O-])cc2)nc2ccccc21 | cell growth or viability |  | MTT |  | 4.36
C[C@@H]1C[C@H](c2ccc(Br)cc2)c2c(cc3ccccn23)C(=O)O1 (racemic) | cell growth or viability |  | resazurin | 72 h | 4.78
COc1cccc2c1C(=O)c1c(O)c3c(c(O)c1C2=O)C[C@@](O)(C(=O)CO)C[C@@H]3O[C@H]1C[C@H](N)[C@H](O)[C@H](C)O1 | cell growth or viability |  | MTT | 72 h | 5.83
C=CCNC1=C2C[C@@H](C)C[C@H](OC)[C@H](O)[C@@H](C)/C=C(\C)[C@H](OC(N)=O)[C@@H](OC)/C=C\C=C(/C)C(=O)NC(=CC1=O)C2=O | cell growth or viability |  | MTT |  | 6.47
[Na+].[Na+].[Na+].[O]=[V]([O-])([O-])[O-] | cell migration | inhibitor |  |  | 5.25
CC(=O)CC(=O)[c-]1cccc1.[Fe+2].c1cc[cH-]c1 | cell growth or viability |  | MTT | 96 h | 4.33
Nc1ccn([C@@H]2O[C@H](CO)[C@@H](O)C2(F)F)c(=O)n1 | cell growth or viability |  | resazurin | 72 h | 5.35
CCOc1ccc(-c2nc3ccccc3n2Cc2ccccc2)cc1 | cell growth or viability |  | MTT |  | 4.68
CC(C)C[C@H](NC(=O)[C@H](Cc1ccccc1)NC(=O)c1cnccn1)B(O)O | cell growth or viability |  | ATP luminescence |  | 7.89
COc1cc(OC)cc([C@H]2C[C@@H](C)OC(=O)c3cc4ccccn4c32)c1 (racemic) | cell growth or viability |  | resazurin | 72 h | 4.69

Structure (SMILES) | read-out | mode | method | time | pIC50
COc1c(C)c(OC)c2c(c1C)OC(c1ccccc1)CC2=O (stereo not drawn) | cell growth or viability |  | SRB | 72 h | < 4.30
FC(F)(F)c1cccc(Nc2ncnc3ccc(Nc4ccccc4)cc23)c1 | cell growth or viability |  | MTT | 24 h | 4.81
O=C(Nc1nnc(-c2cc3ccccc3[nH]2)s1)c1cc2c([nH]c3ccccc32)c(-c2ccccc2)n1 | cell growth or viability |  | MTT | 72 h | 5.40
COc1cccc2c1C(=O)c1c(O)c3c(c(O)c1C2=O)C[C@@](O)(C(=O)CO)C[C@@H]3O[C@H]1C[C@H](N)[C@H](O)[C@H](C)O1 | cell growth or viability |  | resazurin | 72 h | 6.42
C[C@H]1[C@@H](O)O[C@@H]2O[C@@]3(C)CC[C@H]4[C@H](C)CC[C@@H]1[C@@]24OO3 | cell growth or viability |  | CCK-8 | 48 h | < 4.30
CCCCCCCCCCCC(=O)Oc1c(C)c(O)c(C(=O)/C=C/c2ccccc2)c(OC)c1C | cell growth or viability |  | SRB | 72 h | < 4.30
Oc1ccccc1-c1ccc2ncnc(Nc3cccc(C(F)(F)F)c3)c2c1 | cell growth or viability |  | MTT | 24 h | 5.07
COc1cccc2c1C(=O)c1c(O)c3c(c(O)c1C2=O)C[C@@](O)(C(=O)CO)C[C@@H]3O[C@H]1C[C@H](N)[C@H](O)[C@H](C)O1 | cell growth or viability |  | MTT |  | 5.17
CC(=O)O[C@@]12CO[C@@H]1C[C@H](O)[C@@]1(C)C(=O)[C@H](O)C3=C(C)[C@@H](OC(=O)[C@H](O)[C@@H](NC(=O)OC(C)(C)C)c4ccccc4)C[C@@](O)([C@@H](OC(=O)c4ccccc4)[C@H]21)C3(C)C | cell growth or viability |  | ATP luminescence | 72 h | 8.66
FC(F)(F)c1cccc(Nc2ncnc3ccc(NCc4ccccc4)cc23)c1 | cell growth or viability |  | MTT | 24 h | 4.90
C[C@@H]1C[C@@H](c2cccc(Cl)c2)c2c(cc3ccccn23)C(=O)O1 (racemic) | cell growth or viability |  | resazurin | 72 h | < 4.00
Oc1ccc(Br)cc1-c1nc2ccccc2[nH]1 | cell growth or viability |  | MTT | 48 h | 4.89
CN(C)c1ccc2cc(C(=O)N[C@@H](CCCNC(=N)CCl)C(=O)NCc3ccccc3)ccc2c1 | cell growth or viability |  |  | 48 h | 5.15
COc1ccc(-c2nc3ccccc3[nH]2)cc1O | cell growth or viability |  | MTT | 48 h | 4.05
CC(C)=CCc1c(O)c(CC=C(C)C)c2oc3c(O)ccc(O)c3c(=O)c2c1O | cell growth or viability |  |  | 48 h | 4.77
O=C(Nc1nnc(-c2cc3ccccc3[nH]2)s1)c1cc2c([nH]c3ccccc32)c(-c2ccc(F)cc2)n1 | cell growth or viability |  | MTT | 72 h | 5.17
CCc1ccc(N2NC(=O)/C(=C/c3ccc(-c4ccc(S(=O)(=O)Nc5nccs5)cc4)o3)C2=O)cc1 | cell growth or viability |  | MTT | 48 h | 4.19
O=C(C=C[c-]1cccc1)c1sccc1Br.[Fe+2].c1cc[cH-]c1 | cell growth or viability |  | MTT | 72 h | 5.18
COc1cc([C@@H]2C[C@@H](C)OC(=O)c3cc4ccccn4c32)cc(OC)c1OC (racemic) | cell growth or viability |  | resazurin | 72 h | < 4.00
COc1ccnc(Nc2ccc3ncnc(Nc4cccc(C(F)(F)F)c4)c3c2)c1 | cell growth or viability |  | MTT | 24 h | 5.18
CCn1c(-c2nnc(NC(=O)c3cc4c([nH]c5ccccc54)c(-c4cc(OC)c(OC)c(OC)c4)n3)s2)cc2ccccc21 | cell growth or viability |  | MTT | 72 h | 5.06
CC(=O)Nc1nc(C)c(-c2csc(Nc3ccccc3)n2)s1 | cell growth or viability |  | MTT | 48 h | 4.91
Clc1ccccc1-c1nc2ccccc2[nH]1 | cell growth or viability |  | MTT | 48 h | 4.30
CCN1CCN(Cc2ccc(Nc3ncc(F)c(-c4cc(F)c5nc(C)n(C(C)C)c5c4)n3)nc2)CC1 | cell growth or viability |  | CCK-8 |  | 5.78
